Records with an inconclusive call do not appear.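 Rule for the calls, unless noted: active = cell viability at or below a set limit in both duplicate runs, the limit being the all-compound median minus 4 SD (cut at about 23% in these data, passing the limit was not always enough); inconclusive = no clear call, values can overlap the other calls; inactive = the rest.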
Assays:
[1] = S. cerevisiae growth inhibition in permissive medium (OD615), pilot counter-assay for S. cerevisiae lifespan shortening project, permissive growth control (AID 705;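 active = growth inhibition above 25% in both replicates, a cutoff set 3 SD above the mean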); conditions: OD615, 24 h, at 10 µM, active compounds read high
In short: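 Material: engineered DeaD yeast; compound dosing: one dose 10 µM, DMSO 0.25% final; measure: yeast growth inhibition indicated by reduced 24 h OD615; detection: OD615 turbidity read; incubation: cells pre-grown 4 h, then 24 h compound exposure, 30 °C humidified; medium: permissive synthetic complete medium with raffinose and galactose carbon sources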

[2] = S. cerevisiae growth inhibition in restrictive medium, OD615, pilot screen, restrictive growth control, yeast lifespan reduction project (AID 706;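 active = growth inhibition above a set limit, 3 SD over mean compound inhibition, in both replicates, cut at about 43% in these data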;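 note: modified DeaD lifespan yeast strain shifted to restrictive glucose medium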); conditions: OD615, 48 h, at 10 µM, active compounds read high
In short: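 material = engineered S. cerevisiae DeaD strain | medium = glucose-based CSMM-D restrictive medium | times = 4 h pre-incubation, 48 h exposure at 30 °C | technique = OD615 absorbance reading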

[3] = doxorubicin toxicity protection in MRP-1 cells – H69AR cells, CellTiter-Glo, duplicate, MRP-1 activator project, pilot screen (AID 807;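 active = viability increase at or above a cutoff of the median across tested compounds plus 3 SD, cut at about 8.5% in these data, passing the limit was not always enough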;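 note: compound pretreatment 18-22 h then 72 h combined with doxorubicin; 0% = doxorubicin alone and 100% = vehicle without doxorubicin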); conditions: H69AR viability with doxorubicin, CellTiter-Glo luminescence; at 10 µM; active compounds read high
[4] = viability of HCT116 without oncogenic beta-catenin – human colon tumor cells, pilot screen (AID 823); conditions: HCT116 beta-catenin knockout viability, CellTiter-Glo, 60 h; at 10 µM; active compounds read low;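 note: 0% = wells killed by 20 µM Hyamine and 100% = untreated DMSO cell wells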
[5] = viability of PTEN-null HCT116 cells – cell-based, HCT116 clonal line, CellTiter-Glo, pilot screen (AID 824;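 active = viability at or below 27.92% in each of two runs, the all-compound median minus 4 SD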;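 note: 0% = 20 µM Hyamine control and 100% = vehicle cell control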); conditions: HCT116 PTEN-deleted viability, 60 h, at 10 µM, active compounds read low
[6] = RAM pathway blockade in budding yeast – dse1pr::URA3 reporter, 5-FOA selection, pilot screen (AID 869;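 active = inhibition over a set limit, the all-compound mean plus 3 SD, in both replicate runs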;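 note: 0% = DMSO wells with no growth and 100% = 10 µM 1-NA-PP1 with full growth; RAM network block rescues cells from 5-FOA so hits raise OD615 growth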); conditions: S. cerevisiae dse1pr::URA3 5-FOA growth, OD615, 2 d; at 10 µM; active compounds read high; strain carries analog-sensitive mutant Cbk1 kinase
[7] = RAM signaling pathway blockade in yeast – S. cerevisiae, Pdr1DBD-CYC8 efflux-inhibited sensitized strain, primary screen (AID 1298;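 active = RAM network inhibition above 8.4% in each of two replicates, 3 SD over the compound average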;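 note: 0% = DMSO untreated cells without growth and 100% = 10 µM 1-NA-PP1 full growth; higher means more yeast growth rescued from 5-FOA killing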); conditions: S. cerevisiae cbk1-as DSE1-URA3 strain, 5-FOA growth OD615, 2 d; at 50 µM; active compounds read high

Cn1c(C(=O)N2CCN(C3CCCCC3)CC2)cc2c(=O)n(C)c3ccccc3c21
inactive: growth inhibition [1] -0.185% | growth inhibition [2] 4.76% | viability increase [3] -1.32% | viability [4] 105% | viability [5] 101% | inhibition [6] 1.2% | RAM network inhibition [7] 0.21%

CCOC(=O)C(C)Sc1ncnc2nc[nH]c12 (stereo unspecified)
inactive: growth inhibition [1] -1.5% | growth inhibition [2] -25.9% | viability increase [3] -1.35% | viability [4] 98.8% | viability [5] 99.2% | inhibition [6] 1.11% | RAM network inhibition [7] 3.25%

COc1cc(OC)c(C2N(c3ccc(Cl)cc3)C(=O)C3CCCN32)cc1OC (stereo unspecified)
inactive: growth inhibition [1] -2.8% | growth inhibition [2] -2.08% | viability increase [3] -2.63% | viability [4] 105% | viability [5] 96.7% | inhibition [6] 2.59% | RAM network inhibition [7] 3.82%

CCOc1ccc(N(CC(=O)N2CCc3ccccc32)S(=O)(=O)c2c(C)noc2C)cc1
inactive: growth inhibition [1] -1.81% | growth inhibition [2] 10.1% | viability increase [3] -5.12% | viability [4] 65.7% | viability [5] 59.2% | inhibition [6] 3.63% | RAM network inhibition [7] 2.47%

Cc1nc2ccccc2c2oc(C(=O)NCc3ccc4c(c3)OCO4)cc12
inactive: growth inhibition [1] -5.28% | growth inhibition [2] -8.97% | viability increase [3] -0.55% | viability [4] 70.8% | viability [5] 80.8% | inhibition [6] 1.01% | RAM network inhibition [7] 5.03%

O=C(CCSc1nc(-c2ccc3c(c2)OCO3)cc(C(F)(F)F)n1)NCc1ccco1
inactive: growth inhibition [1] -4.51% | growth inhibition [2] -2.02% | viability increase [3] -2.85% | viability [4] 74.8% | viability [5] 74.6% | inhibition [6] 2.63% | RAM network inhibition [7] 2.97%

Nn1c(SCc2ccccc2)nnc1-c1ccco1
inactive: growth inhibition [1] -8.86% | growth inhibition [2] 3.38% | viability increase [3] -3.7% | viability [4] 99.2% | viability [5] 93% | inhibition [6] 0.67% | RAM network inhibition [7] -1.12%

O=C1c2oc3ccc(F)cc3c(=O)c2C(c2ccc(F)cc2)N1CCCN1CCOCC1 (stereo unspecified)
inactive: growth inhibition [1] -1.14% | growth inhibition [2] 6.59% | viability increase [3] 0.11% | viability [4] 106% | viability [5] 97.5% | inhibition [6] 1.92% | RAM network inhibition [7] -0.47%

CCOC(=O)c1c(C)c(-c2ccccc2)n(CC(=O)N2CCCC2)c1C
inactive: growth inhibition [1] -8.25% | growth inhibition [2] -12.4% | viability increase [3] -3.38% | viability [4] 87.6% | viability [5] 92.3% | inhibition [6] 1.31% | RAM network inhibition [7] 2.73%

CC(C)(C)c1ccc(NC(=O)NCc2ccco2)cc1
inactive: growth inhibition [1] -8.65% | growth inhibition [2] 2.62% | viability increase [3] -5% | viability [4] 63.8% | viability [5] 64.5% | inhibition [6] 1.23% | RAM network inhibition [7] -0.31%

O=C1CCc2cc(S(=O)(=O)NC(Cc3ccccc3)C(=O)NCC3CCCO3)ccc2N1 (stereo unspecified)
inactive: growth inhibition [1] -8.29% | growth inhibition [2] -8.79% | viability increase [3] -2.76% | viability [4] 94.3% | viability [5] 92.8% | inhibition [6] 2.2% | RAM network inhibition [7] 1.49%

CCOC(=O)N1CCC(NC(=O)Cn2cc3c(n2)CCCCC3)CC1
inactive: growth inhibition [1] -5.77% | growth inhibition [2] 5.48% | viability increase [3] 1.03% | viability [4] 108% | viability [5] 98.6% | inhibition [6] -0.43% | RAM network inhibition [7] 0.41%

O=C(O)CCc1nnc2n(Cc3ccc(F)cc3)c(=O)c3ccccc3n12
inactive: growth inhibition [1] -4.64% | growth inhibition [2] 5.36% | viability increase [3] -0.62% | viability [4] 99.2% | viability [5] 90.8% | inhibition [6] 1.04% | RAM network inhibition [7] 1.56%

Cc1ccc(Cn2c3ccccc3c3cn[nH]c(=O)c32)cc1
inactive: growth inhibition [1] -15.7% | growth inhibition [2] -24.6% | viability increase [3] -3.48% | viability [4] 101% | viability [5] 91.1% | inhibition [6] 2.17% | RAM network inhibition [7] 3.88%

CC(C)(C)NCCCCOc1ccc(F)cc1
inactive: growth inhibition [1] 0.455% | growth inhibition [2] -1.1% | viability increase [3] 0.34% | viability [4] 99.3% | viability [5] 101% | inhibition [6] 1.71% | RAM network inhibition [7] 1.66%

CC1CCN(CC(O)COc2ccc(F)cc2)CC1 (stereo unspecified)
inactive: growth inhibition [1] -19.2% | growth inhibition [2] -16.5% | viability increase [3] -0.7% | viability [4] 96.4% | viability [5] 99.5% | inhibition [6] 0.515% | RAM network inhibition [7] 2.56%

O=C(NC1CCCCCCC1)c1ccc(CNc2c(N3CCOCC3)c(=O)c2=O)cc1
inactive: growth inhibition [1] 1.56% | growth inhibition [2] 8.42% | viability increase [3] 0.25% | viability [4] 100% | viability [5] 95.6% | inhibition [6] 0.71% | RAM network inhibition [7] 0.92%

COc1cc(Br)cc(-c2nc3c(c(=O)[nH]c(=O)n3Cc3ccccc3)n2C)c1O
inactive: growth inhibition [1] 3.34% | growth inhibition [2] -0.8% | viability increase [3] -1.31% | viability [4] 89.6% | viability [5] 87.6% | inhibition [6] 2.02% | RAM network inhibition [7] 3.23%

— PubChem BioAssay
